Measured values taken from PMC11974842 (bioRxiv, 2025).

Legend:
[1] = Melting temperature by Thermofluor; type: physicochemical, Homo sapiens; settings: R65W vs WT HsCia1
[2] = system: HsCia2a; test: Affinity copurification of HsCia1 with HsCia2a; type: binding, Homo sapiens; settings: strep-tagged HsCia1 bait, HsCia2a prey
In short: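 Recombinant human Cia1, wild-type or R65A variant, carries the strep tag as bait. Human Cia2a is the prey. Copurified proteins are compared between the two bait forms. Uncropped gels, including input samples and controls, accompany the analysis.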

[3] = system: Cia1; settings: via C-terminal tryptophan; ref [26]; cited from earlier work
[4] = system: CtCia1-Cia2; test: Affinity copurification of ScMet18 with CtCia1-Cia2; type: binding, Chaetomium thermophilum

Hs R65WCia1: human Cia1 pathogenic variant implicated in a fatal neuromuscular disorder
thermostability of HsCia1 [1]: without impacting Cia1’s thermostability | thermostability of HsCia1 ([1]; listed as R65W HsCia1): did not affect the stability of HsCia1 in vitro | interaction with HsCia2a [2]: strongly disrupted

Viperin: CIA client
binding to Cia1 [3]: binds Cia1 via Viperin’s C-terminal tryptophan

B1: ScMet18: S. cerevisiae Met18 with N-terminal His6-SUMO tag (protein)
chain: MTPDELNSAVVTFMANLNIDDSKANETASTVTDSIVHRSIKLLEVVVALKDYFLSENEVERKKALTCLTTILAKTPKDHLSKNECSVIFQFYQSKLDDQALAKEVLEGFAALAPMKYVSINEIAQLLRLLLDNYQQGQHLASTRLWPFKILRKIFDRFFVNGSSTEQVKRINDLFIETFLHVANGEKDPRNLLLSFALNKSITSSLQNVENFKEDLFDVLFCYFPITFKPPKHDPYKISNQDLKTALRSAITATPLFAEDAYSNLLDKLTASSPVVKNDTLLTLLECVRKFGGSSILENWTLLWNALKFEIMQNSEGNENTLLNPYNKDQQSDDVGQYTNYDACLKIINLMALQLYNFDKVSFEKFFTHVLDELKPNFKYEKDLKQTCQILSAIGSGNVEIFNKVISSTFPLFLINTSEVAKLKLLIMNFSFFVDSYIDLFGRTSKESLGTPVPNNKMAEYKDEIIMILSMALTRSSKAEVTIRTLSVIQFTKMIKMKGFLTPEEVSLIIQYFTEEILTDNNKNIYYACLEGLKTISEIYEDLVFEISLKKLLDLLPDCFEEKIRVNDEENIHIETILKIILDFTTSRHILVKESITFLATKLNRVAKISKSREYCFLLISTIYSLFNNNNQNENVLNEEDALALKNAIEPKLFEIITQESAIVSDNYNLTLLSNVLFFTNLKIPQAAHQEELDRYNELFISEGKIRILDTPNVLAISYAKILSALNKNCQFPQKFTVLFGTVQLLKKHAPRMTETEKLGYLELLLVLSNKFVSEKDVIGLFDWKDLSVINLEVMVWLTKGLIMQNSLESSEIAKKFIDLLSNEEIGSLVSKLFEVFVMDISSLKKFKGISWNNNVKILYKQKFFGDIFQTLVSNYKNTVDMTIKCNYLTALSLVLKHTPSQSVGPFINDLFPLLLQALDMPDPEVRVSALETLKDTTDKHHTLITEHVSTIVPLLLSLSLPHKYNSVSVRLIALQLLEMITTVVPLNYCLSYQDDVLSALIPVLSDKKRIIRKQCVDTRQVYYELGQIPFE
modifications: left off: His6, N-terminal, state not stated | SUMO, N-terminal, state not stated
binding to CtCia1-Cia2 [4]: can bind to CtCia1-Cia2
